Results as given in ChEMBL document CHEMBL2375313, “Synthesis, in vitro antitumor evaluation and DNA-binding study of novel tetrahydroquinolines and some derived tricyclic and tetracyclic ring systems” (Eur J Med Chem, 2013).

Experiments:
Format in all cases: functional
IGROV-1 = assay: Cytotoxicity against human IGROV1 cells assessed as growth inhibition at 10 uM after 48 hrs by sulphorhodamine B assay; conditions: IGROV-1, 48 h, read-out: GI
Summary of the method: (§1)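 NCI-60 one-dose screen per the NCI Drug Evaluation Branch protocol. Cells given a single 10 µM concentration with 48 h continuous exposure. Growth estimated by sulphorhodamine B protein assay. Result expressed as percentage growth inhibition relative to untreated growth.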

SF-268 = assay: Cytotoxicity against human SF268 cells assessed as growth inhibition at 10 uM after 48 hrs by sulphorhodamine B assay; conditions: SF-268, 48 h, read-out: GI; summary of the method: as §1
MDA-MB-468 = assay: Cytotoxicity against human MDA-MB-468 cells assessed as growth inhibition at 10 uM after 48 hrs by sulphorhodamine B assay; conditions: MDA-MB-468, 48 h, read-out: GI; summary of the method: as §1
SK-MEL-5 = assay: Cytotoxicity against human SK-MEL-5 cells assessed as growth inhibition at 10 uM after 48 hrs by sulphorhodamine B assay; conditions: SK-MEL-5, 48 h, read-out: GI; summary of the method: as §1
Hs-578T = assay: Cytotoxicity against human Hs578T cells assessed as growth inhibition at 10 uM after 48 hrs by sulphorhodamine B assay; conditions: read-out: GI; summary of the method: as §1
NCI-H522 = assay: Cytotoxicity against human NCI-H522 cells assessed as growth inhibition at 10 uM after 48 hrs by sulphorhodamine B assay; conditions: NCI-H522, 48 h, read-out: GI; summary of the method: as §1
ACHN = assay: Cytotoxicity against human ACHN cells assessed as growth inhibition at 10 uM after 48 hrs by sulphorhodamine B assay; conditions: read-out: GI; summary of the method: as §1
HT-29 = assay: Cytotoxicity against human HT-29 cells assessed as growth inhibition at 10 uM after 48 hrs by sulphorhodamine B assay; conditions: HT-29, 48 h, read-out: GI; summary of the method: as §1
MCF7 = assay: Cytotoxicity against human MCF7 cells assessed as growth inhibition at 10 uM after 48 hrs by sulphorhodamine B assay; conditions: MCF7, 48 h, read-out: GI; summary of the method: as §1
PC-3 = assay: Cytotoxicity against human PC3 cells assessed as growth inhibition at 10 uM after 48 hrs by sulphorhodamine B assay; conditions: PC-3, 48 h, read-out: GI; summary of the method: as §1
CAKI-1 = assay: Cytotoxicity against human Caki1 cells assessed as growth inhibition at 10 uM after 48 hrs by sulphorhodamine B assay; conditions: CAKI-1, 48 h, read-out: GI; summary of the method: as §1
[1] = Cytotoxicity against human CNS cancer cells after 48 hrs by sulphorhodamine B assay; conditions: Cancer cell lines
[2] = Cytotoxicity against human colon cancer cells after 48 hrs by sulphorhodamine B assay; conditions: Cancer cell lines
[3] = Cytotoxicity against human ovarian cancer cells after 48 hrs by sulphorhodamine B assay; conditions: Cancer cell lines
[4] = Cytotoxicity against human non-small cell lung cancer cells after 48 hrs by sulphorhodamine B assay; conditions: Cancer cell lines
[5] = Cytotoxicity against human leukemia cells after 48 hrs by sulphorhodamine B assay; conditions: Leukemia cell
[6] = Cytotoxicity against human renal cancer cells after 48 hrs by sulphorhodamine B assay; conditions: Cancer cell lines
[7] = Cytotoxicity against human breast cancer cells after 48 hrs by sulphorhodamine B assay; conditions: Cancer cell lines
[8] = Cytotoxicity against human prostate cancer cells after 48 hrs by sulphorhodamine B assay; conditions: Cancer cell lines
[9] = Cytotoxicity against human melanoma cells after 48 hrs by sulphorhodamine B assay; conditions: Melanoma cell
[10] = read-out: LC50 (the source's name)

In the case of `CCSc1nc(N)c2c(-c3ccc(Cl)cc3)c3c(nc2n1)C(C)CCC3` (centres undefined), the inhibition of growth at 10 µM (IGROV-1) is reported as 39%, the inhibition of growth at 10 µM (SF-268) is reported as under 10% and the inhibition of growth at 10 µM (MDA-MB-468) is reported as 30.8%. For the same compound, the inhibition of growth at 10 µM (SK-MEL-5) was under 10%, the inhibition of growth at 10 µM (Hs-578T) was 14.2% and the inhibition of growth at 10 µM (NCI-H522) was 21.9%. For the same compound, the inhibition of growth at 10 µM (ACHN) was 30.8%, the inhibition of growth at 10 µM (HT-29) was 27.7% and the inhibition of growth at 10 µM (MCF7) was under 10%. The inhibition of growth at 10 µM (PC-3) was 25.3% and the inhibition of growth at 10 µM (CAKI-1) was under 10%.
Compound `CC1CCCc2c1nc1nc(SCC(=O)c3ccccc3)nc(N)c1c2-c1ccc(Cl)cc1` (centres undefined) has a GI50 [1] of 62.3 µM, an LC50 [1] of over 100 µM and a TGI [1] of 84.1 µM. It also gave an inhibition of growth at 10 µM (IGROV-1) of under 10%, an inhibition of growth at 10 µM (SF-268) of 23.7% and a GI50 [2] of over 100 µM. The TGI [2] was 86.5 µM, the CC50 [2, 10] was over 100 µM and the GI50 [3] was 80.6 µM. The TGI [3] was 95.5 µM, the CC50 [3, 10] was over 100 µM and the GI50 [4] was 46.1 µM. For the same compound, the TGI [4] was over 100 µM, the CC50 [4, 10] was over 100 µM and the inhibition of growth at 10 µM (MDA-MB-468) was 22.9%. For the same compound, the GI50 [5] was 34.7 µM, the LC50 [5] was 93.3 µM and the TGI [5] was 65.1 µM. For the same compound, the GI50 [6] was 51.8 µM, the LC50 [6] was over 100 µM and the TGI [6] was over 100 µM. For the same compound, the GI50 [7] was 79.3 µM, the TGI [7] was 89.6 µM and the CC50 [7, 10] was over 100 µM. For the same compound, the inhibition of growth at 10 µM (SK-MEL-5) was 67%, the GI50 [8] was 75.5 µM and the LC50 [8] was over 100 µM. It also gave a TGI [8] of over 100 µM, a GI50 [9] of 58 µM and a TGI [9] of over 100 µM. It also gave a CC50 [9, 10] of over 100 µM, an inhibition of growth at 10 µM (Hs-578T) of 38.2% and an inhibition of growth at 10 µM (NCI-H522) of 17.5%. The inhibition of growth at 10 µM (ACHN) was 29.3%, the inhibition of growth at 10 µM (HT-29) was 21.5% and the inhibition of growth at 10 µM (MCF7) was 30%. It also gave an inhibition of growth at 10 µM (PC-3) of 66.8% and an inhibition of growth at 10 µM (CAKI-1) of 11.8%.
